From PMC3144155 (Journal of medicinal chemistry, 2011)
Substitutions are numbered along the chain they refer to. Each block holds one compound with its values, some of them ahead of it.

Key:
[1] = test system: demethylated form of PP2A; test: PP2A methylation state in untransfected HEK 293T cells; assay type: cell-based, human; conditions: 1 hour, basal PME-1
Method in brief: (§1)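 Compound or DMSO added to the medium of HEK 293T cells at 37 °C. Total sonicated cell extract diluted to 2 mg/mL in PBS, run on reducing 10% SDS-PAGE, and immunoblotted with demethylated-specific (4b7), methylated-specific (2A10) and total PP2A antibodies plus α-tubulin. Bands quantified by fluorescence imaging. Mean ± SEM, n = 3; compared with DMSO-treated cells.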

PME-1 [2] = molecular target: T1, PME-1 (Homo sapiens, UniProt Q9Y570); conditions: read-out: PME-1 IC50; cited from earlier work
T1 sequence (Q9Y570 2-386 limits assumed): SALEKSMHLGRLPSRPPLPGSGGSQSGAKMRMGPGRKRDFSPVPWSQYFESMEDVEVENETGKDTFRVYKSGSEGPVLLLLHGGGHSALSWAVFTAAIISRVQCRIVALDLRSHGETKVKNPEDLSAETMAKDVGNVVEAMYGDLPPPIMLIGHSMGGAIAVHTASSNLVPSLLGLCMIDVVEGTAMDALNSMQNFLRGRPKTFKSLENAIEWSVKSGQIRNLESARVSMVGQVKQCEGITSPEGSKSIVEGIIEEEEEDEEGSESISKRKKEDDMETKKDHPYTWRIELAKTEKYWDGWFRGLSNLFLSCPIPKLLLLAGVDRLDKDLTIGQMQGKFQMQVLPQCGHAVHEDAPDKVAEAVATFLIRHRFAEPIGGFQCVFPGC

[3] = test system: other SHs in human cell lysates; test: Gel-based competitive ABPP, other SHs in human cell proteomes/lysates; assay type: biochemical; conditions: human cell proteomes
PME-1 [4] = molecular target: T2, PME-1 (Mus musculus, UniProt Q8BVQ5); test: Gel-based competitive ABPP with FP-Rh, PME-1 in mouse brain soluble proteome; assay type: biochemical
T2 sequence (Q8BVQ5 1-386): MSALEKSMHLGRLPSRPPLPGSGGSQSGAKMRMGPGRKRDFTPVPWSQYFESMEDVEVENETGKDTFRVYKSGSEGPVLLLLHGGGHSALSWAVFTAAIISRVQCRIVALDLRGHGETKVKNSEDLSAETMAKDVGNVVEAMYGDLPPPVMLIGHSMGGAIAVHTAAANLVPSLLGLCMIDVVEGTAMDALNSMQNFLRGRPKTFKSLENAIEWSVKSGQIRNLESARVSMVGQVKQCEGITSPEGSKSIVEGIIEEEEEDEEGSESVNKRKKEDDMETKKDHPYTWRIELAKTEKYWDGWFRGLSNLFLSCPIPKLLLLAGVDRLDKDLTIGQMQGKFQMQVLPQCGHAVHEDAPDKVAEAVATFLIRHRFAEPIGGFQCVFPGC
Method in brief: (§2)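 Soluble proteomes diluted to 1 mg/mL in PBS (pH 7.5) and preincubated with compound or DMSO for 30 min at 25 °C. FP-rhodamine then added (2 μM final) for 45 min. Reactions quenched with reducing SDS loading buffer, separated by 10% SDS-PAGE, and serine hydrolase activity read by in-gel fluorescence scanning.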

other SHs [5] = assay type: biochemical, mouse; conditions: Off-targets are defined as SHs with >50% inhibition at 50 μM; Table 1 series
Method in brief: as §2

PME-1 [6] = molecular target: T1, PME-1; test: PME-1 IC50 by gel-based competitive ABPP in soluble proteomes; assay type: biochemical; conditions: Table 2 series
PP2A methylation state = PP2A methylation state in HEK 293T cells stably overexpressing PME-1; assay type: cell-based, human; conditions: 20 μM, 1 h
Method in brief: as §1

[7] = test system: 35 other SHs detected in HEK 293T cells; test: In situ competitive SILAC-ABPP; assay type: cell-based, human; conditions: 20 μM, 1 h
Method in brief: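 HEK 293T cells SILAC-labelled with light or heavy Lys/Arg. Light cells given compound and heavy cells DMSO, 1 h at 37 °C. Soluble and membrane proteomes (0.5 mg each) mixed 1:1 and labelled with FP-biotin (5 μM, 1 h, 25 °C). Streptavidin enrichment, on-bead trypsin digestion, then MudPIT LC-MS/MS. Light/heavy ratios taken for SHs with ≥2 quantifiable peptides, normalised to a DMSO/DMSO control.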

Purified wild-type PME-1 = molecular target: T3, Purified wild-type PME-1 (Homo sapiens, UniProt Q9Y570); test: Reversibility of PME-1 inhibition; assay type: biochemical; conditions: PME-1 500 nM, compound 50 μM
T3 sequence (Q9Y570 1-386): T2 sequence (Q8BVQ5 1-386) with T42S, G114S, S123P, V150I, A167S, A168S, V268I, N269S

[8] = test system: CA-Rh or SE-Rh-labeled proteins; test: CA-Rh / SE-Rh probe labeling of soluble proteomes from treated HEK 293T cells; assay type: cell-based, human; conditions: 100 μM, relative to DMSO-treated samples
Method in brief: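 Compound or DMSO added to the culture medium of HEK 293T cells at 37 °C. Cells washed, scraped, pelleted, and sonicated in ice-cold PBS (pH 7.5). Soluble fraction isolated at 64,000g for 45 min at 4 °C and diluted to 1 mg/mL. Labelled with CA-rhodamine or SE-rhodamine (5 μM, 1 h, 25 °C), resolved by reducing 10% SDS-PAGE, and scanned for in-gel fluorescence.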

PME-1 [9] = molecular target: T4, PME-1 (Homo sapiens, UniProt Q9Y570); test: In situ competitive SILAC-ABPP; assay type: cell-based; conditions: HEK 293T cells, 20 μM, 1 h
T4 sequence (Q9Y570 1-386): T2 sequence (Q8BVQ5 1-386) with T42S, G114S, S123P, V150I, A167S, A168S, V268I, N269S

other SHs [10] = test: In situ gel-based competitive ABPP, other SHs in HEK 293T cells; assay type: cell-based, human; conditions: up to 100 μM compound, 1 h
Method in brief: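 HEK 293T cells treated in culture with a concentration range of compound or DMSO for 1 h at 37 °C, then harvested and sonicated in PBS (pH 7.5). Soluble fraction (64,000g supernatant) diluted to 1 mg/mL and labelled with FP-rhodamine (2 μM, 45 min, 25 °C). Resolved by 10% SDS-PAGE and read by in-gel fluorescence scanning.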

SMILES: COC(=O)N1C(=O)[C@](c2ccccc2)(C2CCCC2)N1C(=O)OC (stereo in doubt) [Cmpd 1, reference compound]
Effect on the demethylated form of PP2A ([1]; 500 nM): decreased the demethylated form of PP2A
IC50 (PME-1 [2]): ~0.01 µM

SMILES: CS(=O)(=O)/C(C#N)=C/c1cccn1S(=O)(=O)c1ccccc1 [Cmpd 2]
Cross-reactivity with additional SHs [3]: acyl-peptide hydrolase (APEH) and an unidentified 30 kDa SH

SMILES: CS(=O)(=O)/C(C#N)=C/c1ccc[nH]1 [Cmpd 7, (E)-2-(methylsulfonyl)-3-(1H-pyrrol-2-yl)acrylonitrile]
PME-1 activity (in words) (PME-1 [4]): inactive

SMILES: CS(=O)(=O)/C(C#N)=C/c1ccccc1 [Cmpd 8, (E)-2-(methylsulfonyl)-3-phenylacrylonitrile]
PME-1 activity (in words) (PME-1 [4]): inactive

SMILES: CS(=O)(=O)/C(C#N)=C/c1ccc([N+](=O)[O-])cc1 [Cmpd 9, (E)-2-(methylsulfonyl)-3-(4-nitrophenyl)acrylonitrile]
PME-1 activity (in words) (PME-1 [4]): inactive

SMILES: CS(=O)(=O)/C(C#N)=C/c1cccn1S(=O)(=O)c1c(F)c(F)c(F)c(F)c1F [Cmpd 22, (E)-2-(methylsulfonyl)-3-(1-((perfluorophenyl)sulfonyl)-1H-pyrrol-2-yl)acrylonitrile]
PME-1 activity (in words) (PME-1 [6]): no activity

SMILES: N#C/C(=C\c1cccn1S(=O)(=O)c1cccc(C#N)c1)S(=O)(=O)c1ccc(F)cc1 [Cmpd 27, (E)-3-(2-(2-cyano-2-(4-fluorophenylsulfonyl)vinyl)-1H-pyrrol-1-ylsulfonyl)benzonitrile]
Effect on the methylated form of PP2A (PP2A methylation state): significantly increased

SMILES: N#C/C(=C\c1cccn1S(=O)(=O)c1cccc([N+](=O)[O-])c1)S(=O)(=O)c1ccc(F)cc1 [Cmpd 28, (E)-2-(4-fluorophenylsulfonyl)-3-(1-(3-nitrophenylsulfonyl)-1H-pyrrol-2-yl)acrylonitrile]
Activity against other SHs (SILAC-ABPP) [7]: no activity
Effect on the methylated form of PP2A (PP2A methylation state): significantly increased
Recovery of enzyme activity after gel filtration (Purified wild-type PME-1): not observed
Change of intensity of CA-Rh or SE-Rh-labeled proteins [8]: did not alter the intensity
in situ inhibition of PME-1 (SILAC-ABPP) (PME-1 [9]): complete in situ inhibition
Cross-reactivity with other SHs in situ (other SHs [10]): without any observed cross-reactivity
Effect on the demethylated form of PP2A ([1]; 20 μM): decreased the demethylated form of PP2A

The next lines start with results.

PME-1 activity (in words) (PME-1 [4]): inactive
SMILES: CS(=O)(=O)C(C#N)Cc1cccn1S(=O)(=O)c1ccccc1 (centres unmarked) [Cmpd 3, 2-(methylsulfonyl)-3-(1-(phenylsulfonyl)-1H-pyrrol-2-yl)propanenitrile]

PME-1 activity (in words) (PME-1 [4]): inactive
SMILES: CS(=O)(=O)/C(=C/c1cccn1S(=O)(=O)c1ccccc1)CN [Cmpd 4, (E)-2-(methylsulfonyl)-3-(1-(phenylsulfonyl)-1H-pyrrol-2-yl)prop-2-en-1-amine]

PME-1 activity (in words) (PME-1 [4]): did not inhibit PME-1
SMILES: CS(=O)(=O)C(=Cc1cccn1S(=O)(=O)c1ccccc1)S(C)(=O)=O [Cmpd 16, 2-(2,2-bis(methylsulfonyl)vinyl)-1-(phenylsulfonyl)-1H-pyrrole]

PME-1 activity (in words) (PME-1 [4]): two-fold less potent
SMILES: N#CC(C#N)=Cc1cccn1S(=O)(=O)c1ccccc1 [Cmpd 17, 2-((1-(phenylsulfonyl)-1H-pyrrol-2-yl)methylene)malononitrile]
Off-targets (other SHs [5]): increased activity against a 40 kDa SH
